What was measured:
[1] = test system: CEM-SS cells (Homo sapiens); experiment: In vitro inhibition of CEM-SS cell growth by 50 %
[2] = test system: Human immunodeficiency virus 1; experiment: Differential selectivity measured as the ratio of CEM-SS cell growth IC50 vs HIV plaque formation IC50.; assay type: functional
Method in brief: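 Selectivity index taken as CEM-SS growth IC50 (48 h suspension culture, [3H]thymidine uptake) divided by HIV-1 syncytial plaque IC50 (day-5 plaque count in CEM-SS monolayers, 60–90 PFU). Both IC50s come from twofold dilutions over 0.03–20.0 μM.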

[3] = test system: Human immunodeficiency virus 1; experiment: In vitro inhibition of HIV-1 plaque formation; assay type: functional, organism-based
Method in brief: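 HIV-1 syncytial plaque assay. CEM-SS cells in log phase, washed in PBS, 50 000 per well in serum-free RPMI-1640 on poly-L-lysine-coated wells, 30 min at 37 °C, 5% CO2. Inoculated with HIV-1 (60–90 PFU). After 60 min, overlay with or without compound at serial twofold dilutions, 0.03–20.0 μM. Second overlay on day 3. Plaques counted on day 5 to give IC50. Mean ± SD, n ≥ 3, or a single experiment.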

Row | Structure (SMILES) | IC50 [1] [µM] | Ratio [2] | IC50 [3] [µM]
1 | CCCCCCCCCCCCCCCCSCC(C[N+](C)(C)CCO)OC.[Br-] (stereo not drawn) | 2.1 | 5.7 | 0.37
2 | Cc1cn([C@H]2C[C@H](N=[N+]=[N-])[C@@H](CO)O2)c(=O)[nH]c1=O [ZIDOVUDINE] | 5.6 |  | 
3 | CCCCCCCCCCCCCCCCCC(=O)NCCOP(=O)([O-])OCC[N+](C)(C)C | 19.3 | 68.7 | 0.28
4 | CCCCCCCCCCCCCCCCOCC(COP(=O)(O)OCCNC(C)(C)C)OCC (stereo not drawn) | 10 |  | > 5
5 | CCCCCCCCCCCCCCCCOCC(C[N+](C)(C)C)OC.[Br-] (stereo not drawn) | 1.1 | 2.1 | 0.52
6 | CCCCCCCCCCCCCCCCCCNC(=O)NCC(COP(=O)([O-])OCC[N+](C)(C)C)OCC (stereo not drawn) | 7.7 | 13.5 | 0.57
7 | CCCCCCCCCCCCCCCCCCSCC(C[N+](C)(C)CCCO)OC.[I-] (stereo not drawn) | 4 | 9.8 | 0.41
8 | CCCCCCCCCCCCCCCCSCCOP(=O)([O-])OCC[N+](C)(C)C | 7.6 | 27.1 | 0.28
9 | CCCCCCCCCCCCCCCCCC(=O)NCC(COP(=O)([O-])OCC[N+](C)(C)C)OC (stereo not drawn) | 14.2 | 47.3 | 0.3
10 | CCCCCCCCCCCCCCCCCCOCC(COP(=O)([O-])OCC[N+](C)(C)C)OC (stereo not drawn) [EDELFOSINE] | 4 | 4.3 | 0.92
11 | CCCCCCCCCCCCCCCCCC(=O)NCC(COP(=O)([O-])OCC[N+](C)(C)C)OCC (stereo not drawn) | 13.5 | 84.4 | 0.16
12 | CCCCCCCCCCCCCCCCCCS(=O)(=O)CC(COP(=O)([O-])OCC[N+](C)(C)C)OCC (stereo not drawn) | 9 | 7.5 | 1.2
13 | CCCCCCCCCCCCCCCCOCC(CO)OCC (stereo not drawn) | > 20 |  | > 5
14 | CCCCCCCCCCCCCCCCCCOCC[N+](C)(C)CC(O)CO.[I-] (stereo not drawn) | 2.9 | 14.5 | 0.2
15 | CCCCCCCCCCCCCCCC(=O)NCC(COP(=O)([O-])OCC[N+](C)(C)C)OC (stereo not drawn) | 24.7 | 26.6 | 0.93
16 | CCCCCCCCCCCCCCCCOCC(COP(=O)([O-])OCC[n+]1ccccc1)OCC (stereo not drawn) | 8.1 | 1.7 | 4.7

Row | Structure (SMILES) | IC50 [1] [µM] | Ratio [2] | IC50 [3] [µM]
17 | CCCCCCCCCCCCCCCCSCC(COP(=O)([O-])OCC[N+](C)(C)C)OCC (stereo not drawn) | 4.1 | 5.9 | 0.7
18 | CCCCCCCCCCCCCCCCOCC[N+](C)(C)CCCO.[I-] | 1.5 | 6.1 | 0.24
19 | CCCCCCCCCCCCCCCCCCSCC(COP(=O)([O-])OCC[N+](C)(C)C)OC (stereo not drawn) | 3.8 | 7.8 | 0.49
20 | CCCCCCCCCCCCCCCCOCC[N+](C)(C)CCO.[I-] | 6 | 15.6 | 0.38
21 | CCCCCCCCCCCCCCCCSCC(C[N+](C)(C)CC(O)CO)OC.[Br-] (stereo not drawn) | 2 | 4.1 | 0.49
22 | CCCCCCCCCCCCCCCCOCC(C[N+]1(CO)CCCCC1)OCC.[I-] (stereo not drawn) | 2.4 | 8 | 0.3
23 | CCCCCCCCCCCCCCCCOCC(CN(C)CCO)OC (stereo not drawn) | 3.2 | 1.5 | 2.1
24 | CCCCCCCCCCCCCCCC(=O)NCC(COP(=O)([O-])OCC[N+](C)(C)C)OCC (stereo not drawn) | 19 | 41.3 | 0.46
25 | CCCCCCCCCCCCCCCCOCC(C[n+]1ccccc1)OCC.[Br-] (stereo not drawn) | 1.1 | 5.2 | 0.21
26 | CCCCCCCCCCCCCCCCCCOCC(COP(=O)([O-])OCC[N+](C)(C)C)OCC (stereo not drawn) | 3 | 11.1 | 0.27
27 | CCCCCCCCCCCCCCCCSCC(C[N+](C)(C)CCO)OCC.[Br-] (stereo not drawn) | 5.1 | 8.1 | 0.63
28 | CCCCCCCCCCCCCCCCOCC(CP(=O)([O-])OCC[n+]1ccccc1)OC (stereo not drawn) | 7.7 | 3.5 | 2.2
29 | CCCCCCCCCCCCCCCCSCC(C[N+](C)(C)C)OC.[Br-] (stereo not drawn) | 5.3 | 13.4 | 0.39
30 | CCCCCCCCCCCCCCCCCCCC(=O)NCC(COP(=O)([O-])OCC[N+](C)(C)C)OCC (stereo not drawn) | 4.7 | 29.4 | 0.16
31 | CCCCCCCCCCCCCCCCOCC(COP(=O)(O)OCCNC(C)C)OCC (stereo not drawn) | 7 |  | > 5

From ChEMBL document CHEMBL1125666, “In vitro evaluation of phosphocholine and quaternary ammonium containing lipids as novel anti-HIV agents” (J Med Chem, 1991)
